From ChEMBL document CHEMBL1125107, “Cephalosporin 3'-quinolone esters with a dual mode of action” (J Med Chem, 1990) come the findings set out here.

≈ marks a conversion by molar mass, not a printed value. Where only a bound is given, the exact number is not on record here.

For the first experiment, the system named is Pseudomonas aeruginosa. In words: Evaluated for the minimum inhibitory concentration against Pseudomonas aeruginosa 18S/H ( Class Id beta-lactamase overproducer). Type of experiment: functional. An outline of the steps: (§1)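 MIC by serial 2-fold dilution in Mueller-Hinton broth; results given as minimum inhibitory concentrations (nmol/mL).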
`CCN1CCN(C(=O)NC(C(=O)N[C@@H]2C(=O)N3C(C(=O)O)=C(COC(=O)c4cn(CC)c5cc(N6CCSCC6)c(F)cc5c4=O)CSC23)c2ccccc2)C(=O)C1=O` (stereo partly specified) came in with an MIC of 32 mg/L (≈ 37.7 µM).

Turning to `O=C(COc1ccccc1)N[C@@H]1C(=O)N2C(C(=O)O)=C(COC(=O)c3cn(-c4ccc(F)cc4)c4cc5c(cc4c3=O)OCO5)CSC12` (stereo partly specified), it took 64 mg/L (≈ 95 µM) to inhibit growth (MIC).

With `CCn1cc(C(=O)O)c(=O)c2cc(F)c(N3CCCC3)cc21`, the MIC was found to be 128 mg/L (≈ 421 µM).

`CCn1cc(C(=O)O)c(=O)c2cc3c(cc21)OCO3` [OXOLINIC ACID] had an MIC of 4 mg/L (≈ 15.3 µM).

In the case of `CCn1cc(C(=O)OCC2=C(C(=O)O)N3C(=O)[C@@H](NC(=O)COc4ccccc4)C3SC2)c(=O)c2cc(F)c(N3CCN(C=O)CC3)cc21` (stereo partly specified), the MIC came out at 8 mg/L (≈ 11.5 µM).

A further experiment concerns Proteus vulgaris. In words: Evaluated for the minimum inhibitory concentration against Proteus vulgaris 1028 BC (Class Ic beta-lactamase overproducer. Type of experiment: functional. An outline of the steps:
as §1
`CCn1cc(C(=O)O)c(=O)c2cc(F)c(N3CCCC3)cc21` displayed an MIC of 1 mg/L (≈ 3.29 µM).

The subject of the next experiment is Escherichia coli. In words: Evaluated for the minimum inhibitory concentration against Escherichia coli TEM-1. Type of experiment: functional. In short, it runs like this: (§2)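 Serial 2-fold broth dilution in Mueller-Hinton broth, run by standard methodology; read-out is the minimum inhibitory concentration (MIC).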
Regarding `CCn1cc(C(=O)O)c(=O)c2cc3c(cc21)OCO3` [OXOLINIC ACID], the MIC was 0.25 mg/L (≈ 0.957 µM).

In a further experiment the test system is Proteus vulgaris. In words: Evaluated for the minimum inhibitory concentration against Proteus vulgaris 1028 BC. Type of experiment: functional. In short, it runs like this:
as §2
The compound `O=C(COc1ccccc1)N[C@@H]1C(=O)N2C(C(=O)O)=C(COC(=O)c3cn(-c4ccc(F)cc4)c4cc5c(cc4c3=O)OCO5)CSC12` (stereo partly specified) gave an MIC of 64 mg/L (≈ 95 µM).

With `CCn1cc(C(=O)O)c(=O)c2cc3c(cc21)OCO3` [OXOLINIC ACID], the MIC was 0.063 mg/L (≈ 0.241 µM).

The next experiment has as its system Staphylococcus aureus. In words: Minimum inhibitory concentration against Staphylococcus aureus 95 (Methicillin-resistant, high-level beta-lactamase producer). Type of experiment: functional. An outline of the steps: as §2
Consider `CCN1CCN(C(=O)NC(C(=O)N[C@@H]2C(=O)N3C(C(=O)O)=C(COC(=O)c4cn(CC)c5cc(N6CCSCC6)c(F)cc5c4=O)CSC23)c2ccccc2)C(=O)C1=O` (stereo partly specified), for which the MIC came to 1 mg/L (≈ 1.18 µM).

`O=C(COc1ccccc1)N[C@@H]1C(=O)N2C(C(=O)O)=C(COC(=O)c3cn(-c4ccc(F)cc4)c4cc5c(cc4c3=O)OCO5)CSC12` (stereo partly specified) showed an MIC of 64 mg/L (≈ 95 µM).

The compound `CCn1cc(C(=O)O)c(=O)c2cc(F)c(N3CCCC3)cc21` returned an MIC of 0.063 mg/L (≈ 0.207 µM). This MIC lies about 1000-fold lower than the previous one.

`CCn1cc(C(=O)O)c(=O)c2cc3c(cc21)OCO3` [OXOLINIC ACID] displayed an MIC of 2 mg/L (≈ 7.66 µM).

`CCn1cc(C(=O)OCC2=C(C(=O)O)N3C(=O)[C@@H](NC(=O)COc4ccccc4)C3SC2)c(=O)c2cc(F)c(N3CCN(C=O)CC3)cc21` (stereo partly specified) yielded an MIC of 2 mg/L (≈ 2.88 µM).

The next experiment deals with Streptococcus pyogenes. In words: Minimum inhibitory concentration against Streptococcus pyogenes 4. Type of experiment: functional. In short, it runs like this:
(§3)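 Broth MIC determination: serial 2-fold dilutions in Mueller-Hinton broth by standard methodology; the lowest concentration inhibiting growth is reported as the MIC, in nmol/mL.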
`CCN1CCN(C(=O)NC(C(=O)N[C@@H]2C(=O)N3C(C(=O)O)=C(COC(=O)c4cn(CC)c5cc(N6CCSCC6)c(F)cc5c4=O)CSC23)c2ccccc2)C(=O)C1=O` (stereo partly specified) gave an MIC of 0.016 mg/L (≈ 0.0188 µM).

In turn, `O=C(COc1ccccc1)N[C@@H]1C(=O)N2C(C(=O)O)=C(COC(=O)c3cn(-c4ccc(F)cc4)c4cc5c(cc4c3=O)OCO5)CSC12` (stereo partly specified) had an MIC of 2 mg/L (≈ 2.97 µM).

For `CCn1cc(C(=O)O)c(=O)c2cc3c(cc21)OCO3` [OXOLINIC ACID], the MIC was more than 128 mg/L.

In the next experiment the test system is Streptococcus pneumoniae. In words: Minimum inhibitory concentration against Streptococcus pneumoniae 6301. It is filed as functional. An outline of the steps:
as §3
Take `CCN1CCN(C(=O)NC(C(=O)N[C@@H]2C(=O)N3C(C(=O)O)=C(COC(=O)c4cn(CC)c5cc(N6CCSCC6)c(F)cc5c4=O)CSC23)c2ccccc2)C(=O)C1=O` (stereo partly specified): the MIC amounted to 0.125 mg/L (≈ 0.147 µM).

`O=C(COc1ccccc1)N[C@@H]1C(=O)N2C(C(=O)O)=C(COC(=O)c3cn(-c4ccc(F)cc4)c4cc5c(cc4c3=O)OCO5)CSC12` (stereo partly specified) showed an MIC of 1 mg/L (≈ 1.48 µM).

`CCn1cc(C(=O)O)c(=O)c2cc(F)c(N3CCCC3)cc21`: the MIC is more than 128 mg/L.

`CCn1cc(C(=O)O)c(=O)c2cc3c(cc21)OCO3` [OXOLINIC ACID]: the MIC is more than 128 mg/L.

In a further experiment the test system is Enterobacter cloacae. In words: Evaluated for the minimum inhibitory concentration against Enterobacter cloacae P99. Type of experiment: functional. In short, it runs like this: as §2
For the compound `CCn1cc(C(=O)O)c(=O)c2cc3c(cc21)OCO3` [OXOLINIC ACID], 0.5 mg/L (≈ 1.91 µM) was the least that counted as inhibitory (MIC).

Another experiment deals with Pseudomonas aeruginosa. In words: Minimum inhibitory concentration against Pseudomonas aeruginosa ATCC 27853. Type of experiment: functional. In short, it runs like this: as §3
With `O=C(COc1ccccc1)N[C@@H]1C(=O)N2C(C(=O)O)=C(COC(=O)c3cn(-c4ccc(F)cc4)c4cc5c(cc4c3=O)OCO5)CSC12` (stereo partly specified), the MIC was more than 128 mg/L.

Compound `CCn1cc(C(=O)O)c(=O)c2cc(F)c(N3CCCC3)cc21` returned an MIC of more than 128 mg/L.

In the case of `CCn1cc(C(=O)O)c(=O)c2cc3c(cc21)OCO3` [OXOLINIC ACID], it took 64 mg/L (≈ 245 µM) to inhibit growth (MIC).

`CCn1cc(C(=O)OCC2=C(C(=O)O)N3C(=O)[C@@H](NC(=O)COc4ccccc4)C3SC2)c(=O)c2cc(F)c(N3CCN(C=O)CC3)cc21` (stereo partly specified) yielded an MIC of 128 mg/L (≈ 185 µM).

For another experiment, the system named is Enterobacter cloacae. In words: Evaluated for the minimum inhibitory concentration against Enterobacter cloacae P99 ( Class Ia beta-lactamase overproducer). Type of experiment: functional. In short, it runs like this: as §1
For the compound `CCn1cc(C(=O)OCC2=C(C(=O)O)N3C(=O)[C@@H](NC(=O)COc4ccccc4)C3SC2)c(=O)c2cc(F)c(N3CCN(C=O)CC3)cc21` (stereo partly specified), inhibition of growth (MIC) required 2 mg/L (≈ 2.88 µM).

In a further experiment the test system is Pseudomonas aeruginosa. In words: Evaluated for the minimum inhibitory concentration against Pseudomonas aeruginosa ATCC 27853. It is filed as functional. An outline of the steps:
as §1
The compound `CCN1CCN(C(=O)NC(C(=O)N[C@@H]2C(=O)N3C(C(=O)O)=C(COC(=O)c4cn(CC)c5cc(N6CCSCC6)c(F)cc5c4=O)CSC23)c2ccccc2)C(=O)C1=O` (stereo partly specified) showed an MIC of 64 mg/L (≈ 75.3 µM).

The test system of another experiment is Proteus vulgaris. In words: Minimum inhibitory concentration against Proteus vulgaris 1028 BC (Class Ic beta-lactamase overproducer). Type of experiment: functional. An outline of the steps: as §3
`CCN1CCN(C(=O)NC(C(=O)N[C@@H]2C(=O)N3C(C(=O)O)=C(COC(=O)c4cn(CC)c5cc(N6CCSCC6)c(F)cc5c4=O)CSC23)c2ccccc2)C(=O)C1=O` (stereo partly specified) showed an MIC of 64 mg/L (≈ 75.3 µM).

In the case of `CCn1cc(C(=O)OCC2=C(C(=O)O)N3C(=O)[C@@H](NC(=O)COc4ccccc4)C3SC2)c(=O)c2cc(F)c(N3CCN(C=O)CC3)cc21` (stereo partly specified), the MIC is 4 mg/L (≈ 5.77 µM).

For a further experiment, the system named is Escherichia coli. In words: Evaluated for the minimum inhibitory concentration against Escherichia coli UB 1005. Type of experiment: functional. In short, it runs like this:
as §1
For `CCn1cc(C(=O)OCC2=C(C(=O)O)N3C(=O)[C@@H](NC(=O)COc4ccccc4)C3SC2)c(=O)c2cc(F)c(N3CCN(C=O)CC3)cc21` (stereo partly specified), the MIC came out at 128 mg/L (≈ 185 µM).

As a reminder, the MIC is the least concentration at which growth counts as inhibited. Low readings indicate a more susceptible organism, high ones a less susceptible organism.
